The source made the active and inactive calls. No cut-off for these calls is given here.
Experiments:
[1] = Stability in human plasma assessed as half life; format: ADME, cell-free
[2] = Stability in human microsomes assessed as half life; format: ADME, Microsome
[3] = Stability in hamster plasma assessed as half life; format: ADME, cell-free, Cricetulus griseus; conditions: chinese hamster
[4] = Stability in hamster microsomes assessed as half life; format: ADME, Cricetulus griseus, Microsome; conditions: chinese hamster
[5] = Drug metabolism in hamster lung assessed as NTP metabolite formation at 10 mg/kg, iv measured upto 24 hrs by LC-MS/MS analysis; format: ADME, organism-based, Cricetulus griseus; conditions: chinese hamster, in vivo
Summary of the method: (§1)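 Female catheterized hamsters were dosed 10 mg/kg iv at 2 mg/mL; remdesivir was in 15% cyclodextrin at pH 3–3.5 and the prodrug in cyclodextrin or albumin. Two per group were sacrificed at 0.5–24 h. Tissues were homogenized in 70% methanol with internal standard. NTP was measured by ion-pairing LC-MS/MS (dimethylhexylamine/ammonium formate mobile phase), negative-ion MRM, against 10-point 5–5000 ng/mL standards. Exposure was reported as AUC.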

[6] = Drug metabolism in hamster spleen assessed as NTP metabolite formation at 10 mg/kg, iv measured upto 24 hrs by LC-MS/MS analysis; format: ADME, organism-based, Cricetulus griseus; conditions: chinese hamster, in vivo; summary of the method: as §1
[7] = Drug metabolism in hamster blood assessed as NTP metabolite formation at 10 mg/kg, iv measured upto 24 hrs by LC-MS/MS analysis; format: ADME, organism-based, Cricetulus griseus; conditions: chinese hamster, in vivo; summary of the method: as §1
[8] = tested on: SARS-CoV-2; assay: Antiviral activity against SARS-CoV-2 beta B.1.351 infected in African green monkey Vero E6 cells assessed as protection against virus-induced cytopathic effect incubated for 2 days by CellTiter-Glo assay; format: functional, organism-based; conditions: Severe acute respiratory syndrome coronavirus 2, beta B.1.351, Vero 76, 48 h
[9] = Drug metabolism in hamster lymph node assessed as NTP metabolite formation at 10 mg/kg, iv measured upto 24 hrs by LC-MS/MS analysis; format: ADME, organism-based, Cricetulus griseus; conditions: chinese hamster, in vivo; summary of the method: as §1
[10] = Drug accumulation in hamster kidney at 10 mg/kg, iv measured upto 24 hrs by LC-MS/MS analysis; format: ADME, organism-based, Cricetulus griseus; conditions: chinese hamster, in vivo
Summary of the method: (§2)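 Catheterized female hamsters received 10 mg/kg iv at 2 mg/mL. The remdesivir vehicle was 15% cyclodextrin at pH 3–3.5; the test prodrug was given in cyclodextrin or albumin formulation. Two animals per group were sacrificed at 0.5, 1, 4, 7 and 24 h. Tissues were homogenized in 5-fold 70% methanol with internal standard and supernatants analysed by LC-MS against 5–5000 ng/mL standard curves.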

[11] = Drug accumulation in hamster liver at 10 mg/kg, iv measured upto 24 hrs by LC-MS/MS analysis; format: ADME, organism-based, Cricetulus griseus; conditions: chinese hamster, in vivo; summary of the method: as §2
[12] = Prodrug activation in human Calu-3 cells assessed as ALA release at 10 uM measured upto 12 hrs by LC-MS analysis; format: cell-based; conditions: calu-3, 12 h
Summary of the method: (§3)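 Calu-3 cells (1–5 × 10^5/well) were cultured 12 h, then exposed to 10 μM drug at 37 °C for 2, 6 and 12 h (n = 3). Cells were detached with trypsin-EDTA, pelleted and washed three times with ice-cold PBS. Drug was extracted overnight at −20 °C in ice-cold 70% methanol, and supernatants were analysed by LC-MS.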

[13] = Prodrug activation in human Calu-3 cells assessed as NUC release at 10 uM measured upto 12 hrs by LC-MS analysis; format: cell-based; conditions: calu-3, 12 h; summary of the method: as §3
[14] = Prodrug activation in human Calu-3 cells assessed as NTP release at 10 uM measured upto 12 hrs by LC-MS analysis; format: cell-based; conditions: calu-3, 12 h; summary of the method: as §3
[15] = tested on: SARS-CoV-2; assay: Antiviral activity against SARS-CoV-2 infected in African green monkey Vero E6 cells assessed as protection against virus-induced cytopathic effect incubated for 2 days by CellTiter-Glo assay; format: functional, organism-based; conditions: Severe acute respiratory syndrome coronavirus 2, Vero 76, 48 h
[16] = tested on: SARS-CoV-2; assay: Antiviral activity against SARS-CoV-2 alpha B.1.1.7 infected in African green monkey Vero E6 cells assessed as protection against virus-induced cytopathic effect incubated for 2 days by CellTiter-Glo assay; format: functional, organism-based; conditions: Severe acute respiratory syndrome coronavirus 2, alpha B.1.1.7, Vero 76, 48 h
[17] = tested on: SARS-CoV-2; assay: Antiviral activity against SARS-CoV-2 gamma P.1 infected in African green monkey Vero E6 cells assessed as protection against virus-induced cytopathic effect incubated for 2 days by CellTiter-Glo assay; format: functional, organism-based; conditions: Severe acute respiratory syndrome coronavirus 2, gamma P.1, Vero 76, 48 h
[18] = tested on: SARS-CoV-2; assay: Antiviral activity against SARS-CoV-2 delta B.1.617.2 infected in African green monkey Vero E6 cells assessed as protection against virus-induced cytopathic effect incubated for 2 days by CellTiter-Glo assay; format: functional, organism-based; conditions: Severe acute respiratory syndrome coronavirus 2, delta B.1.617.2, Vero 76, 48 h
[19] = tested on: Vero 76; assay: Cytotoxicity against African green monkey Vero E6 cells at 10 uM; format: toxicity, cell-based; conditions: chlorocebus sabaeus, vero 76, 10 µM
[20] = tested on: SARS-CoV-2; assay: Antiviral activity against SARS-CoV-2 infected in African green monkey Vero E6 cells assessed as reduction in viral titer incubated for 2 days by CellTiter-Glo assay; format: functional, organism-based; conditions: Severe acute respiratory syndrome coronavirus 2; Vero 76; time 2.0 day
[21] = Stability in mouse plasma assessed as half life; format: ADME, cell-free
[22] = Stability in mouse microsomes assessed as half life; format: ADME, Microsome

Row | SMILES | half-life [1] [min] | half-life [2] [min] | half-life [3] [min] | half-life [4] [min] | Drug metabolism [5] | Drug metabolism [6] | Drug metabolism [7] | EC50 [8] [µM] | Drug metabolism [9] | Drug uptake [10] [%] | Drug uptake [11] [%] | Drug metabolism [12] | Drug metabolism [13] | Drug metabolism [14] | EC50 [15] [µM] | EC50 [16] [µM] | EC50 [17] [µM] | EC50 [18] [µM] | Activity [19] | Activity [20] | also measured
1 | C[C@H](NP(=O)(OC[C@H]1O[C@@](C#N)(c2ccc3c(N)ncnn23)[C@H](O)[C@@H]1O)Oc1cccc2ccccc12)C(=O)OCc1ccccc1 (stereo not given in full) | 52.4 | 1.05 | 55.8 | 0.46 | – | – | – | – | – | – | – | – | – | – | – | – | – | – | – | – | –
2 | CCC(CC)COC(=O)[C@H](C)N[P@](=O)(OC[C@H]1O[C@@](C#N)(c2ccc3c(N)ncnn23)[C@H](O)[C@@H]1O)Oc1ccccc1 [REMDESIVIR] | 40.7 | 0.86 | 54.5 | 0.48 | Metabolite_Detected | Metabolite_Detected | Metabolite_Detected | 32 | Metabolite_Detected | 80 | 80 | Metabolite_Detected | Metabolite_Detected | Metabolite_Detected | 3.3 | 4.7 | 3.7 | 9.2 | Non-Toxic | Active | –
3 | CCCCC/C=C\C/C=C\CCCCCCCCOC(=O)[C@H](C)NP(=O)(OC[C@H]1O[C@@](C#N)(c2ccc3c(N)ncnn23)[C@H](O)[C@@H]1O)Oc1cccc2ccccc12 (stereo not given in full) | 286 | 19.7 | 271 | 61.8 | – | – | – | – | – | – | – | – | – | – | – | – | – | – | – | – | half-life [21]: 3.44 min; half-life [22]: 13.6 min
4 | CCCCCCCCCCCCOC(=O)[C@H](C)NP(=O)(OC[C@H]1O[C@@](C#N)(c2ccc3c(N)ncnn23)[C@H](O)[C@@H]1O)Oc1cccc2ccccc12 (stereo not given in full) | 154 | 6.11 | 158 | 3.49 | – | – | – | – | – | – | – | – | – | – | – | – | – | – | – | – | –
5 | CCCCCCCCCCCCOC(=O)[C@H](C)NP(=O)(OC[C@H]1O[C@@](C#N)(c2ccc3c(N)ncnn23)[C@H](O)[C@@H]1O)Oc1ccccc1 (stereo not given in full) | 47.1 | 4.29 | 71.2 | 2.72 | – | – | – | – | – | – | – | – | – | – | – | – | – | – | – | – | –
6 | CCCCC/C=C\C/C=C\CCCCCCCCOC(=O)[C@H](C)NP(=O)(OC[C@H]1O[C@@](C#N)(c2ccc3c(N)ncnn23)[C@H](O)[C@@H]1O)Oc1ccccc1 (stereo not given in full) | 192 | 8.33 | 128 | 16.2 | Metabolite_Detected | Metabolite_Detected | Metabolite_Detected | 15.9 | Metabolite_Detected | 80 | 80 | Metabolite_Detected | Metabolite_Detected | Metabolite_Detected | 0.4 | 2.5 | 1.7 | 5.6 | Non-Toxic | Active | half-life [21]: 1.03 min; half-life [22]: 8.65 min

Source: ChEMBL document CHEMBL5126630, “Optimization of the Prodrug Moiety of Remdesivir to Improve Lung Exposure/Selectivity and Enhance Anti-SARS-CoV-2 Activity” (J Med Chem, 2022)
